ATG4B inhibitor: blocks human ATG4B protease cleavage of LC3 substrate; Q9Y4P1; ATG4B cleavage of LC3-PLA2, NBD-HPC fluorescence, 1 h; inhibition, % at 8.33 µM; hit rate 0.51% among 340,000; AID 504462; in the data active means inhibition above about 40%
UHRF1 MBD2 ctr: blocks human UHRF1 binding to methylated DNA. AID 687016. inhibition, % at 4.4 µM. UHRF1 binding to methylated oligo, TR-FRET. Q96T88. hit rate 0.75% among 370,000; in the data active means inhibition above about 21%;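 further: UHRF1 SRA domain binding a hemimethylated CpG hairpin DNA probe; 0% = median of test compound wells and 100% = reference inhibitor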
CSN inh: CSN deneddylation inhibition; Purified CSN, SCF-Nedd8-OG deneddylation, fluorescence polarization; inhibition, % at 12.5 µM; hit rate 0.38% among 360,000; AID 651999;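 active means pattern-corrected inhibition above about 35%, with an unprinted fluorescence ratio check between 0.5 and 1.5, limit read from the data, passing the limit was not always enough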;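 further: 0% = enzyme with substrate and 100% = substrate without enzyme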
Target sequence (Q92905 whole entry, looked up, one chain of several): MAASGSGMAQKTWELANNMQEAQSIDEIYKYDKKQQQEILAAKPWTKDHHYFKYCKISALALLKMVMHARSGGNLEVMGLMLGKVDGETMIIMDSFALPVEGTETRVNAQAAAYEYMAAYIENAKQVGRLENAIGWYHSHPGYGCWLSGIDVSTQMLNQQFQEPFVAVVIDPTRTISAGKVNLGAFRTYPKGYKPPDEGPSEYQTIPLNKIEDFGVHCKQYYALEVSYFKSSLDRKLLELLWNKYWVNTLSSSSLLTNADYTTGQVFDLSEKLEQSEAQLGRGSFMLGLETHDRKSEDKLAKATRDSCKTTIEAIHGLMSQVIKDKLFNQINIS
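Test system: Human Csn5 produced in HEK293T cells | Compound: 12.5 µM single point | Times: 90 min, room temperature | Signal: Fluorescence polarization readout | Read-out basis: % inhibition of substrate cleavage by Csn5 | Controls: no-enzyme wells high, enzyme-with-substrate wells low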
MBD2 DNA inh: inhibitors of human MBD2 binding to methylated oligonucleotide; Q9UBB5; TR-FRET; inhibition, % at 4.4 µM; hit rate 0.31% among 370,000; in the data active means inhibition above about 13%
LEDGF integ inh: blocks HIV-1 LEDGF/p75-dependent DNA integration; TR-FRET IN-LEDGF/p75 DNA integration, Eu/Cy5; AID 743269; inhibition, % at 3.7 µM; hit rate 0.64% among 370,000;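 active means inhibition above the screen-wide mean plus 3 SD, cut at about 13% in these data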;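 further: signal is the Cy5 over europium emission ratio at 671 and 618 nm; 0% = plate median of compound wells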
rCAG RNA binder: molecules binding r(CAG) RNA repeats. r(CAG) RNA repeat, TO-PRO-1 dye displacement fluorescence. inhibition, % at 3 µM. hit rate 1.3% among 370,000;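 active means inhibition above the plate cutoff, the mean of all test compounds on that plate plus 3 SD, cut at about 35% in these data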;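 further: 0% = DMSO alone and 100% = 100 µM mitoxantrone as full dye displacement; higher means more dye released from RNA so lower well fluorescence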
Active calls of the source: *; . = not tested or not shown. Most compounds without a hit are left out; they make up all but 3.1% or so of the library.

SMILES | ATG4B inhibitor | UHRF1 MBD2 ctr | CSN inh | MBD2 DNA inh | LEDGF integ inh | rCAG RNA binder
COc1ccc2c(c1)c(/C=C/c1cc[n+](C)cc1)cn2C | 1 | -108 | 74* | -36 | -1 | -168
COc1ccc(OCC(=O)NC(=S)Nc2ccc(S(=O)(=O)Nc3cc(C)on3)cc2)cc1 | 1 | -4 | 3 | 0 | -1 | 1
O=C(Nc1ccc(F)cc1)OCc1cn(Cc2cccc(F)c2F)nn1 | . | -1 | . | 1 | 2 | 1
O=C(Nc1ccc(C(=O)N2CCCC2)cc1)C1CCC1 | -8 | 23* | 1 | 5 | 9 | 1
CC(C)(C)Cc1c(-c2ccc(C#N)cc2)nc2ccc(Cl)cn12 | . | 21* | 4 | 4 | -4 | 13
Cc1cc(=O)oc2c3c(ccc12)OC/C3=N/N | -3 | 6 | 3 | -1 | 2 | 41*
O=S1(=O)C=CCN1Cc1cn(Cc2cccc(Cl)c2)nn1 | . | 5 | . | 6 | 2 | 0
COc1ccc(/C=C/C(=O)NC(=S)Nc2cc([N+](=O)[O-])ccc2O)cc1OC | -10 | -1 | 2 | 2 | -1 | 52*
CCCN(C(=O)c1cccc(-n2cccc2)c1)c1c(N)n(Cc2ccccc2)c(=O)[nH]c1=O | -2 | 26* | 26 | 10 | 3 | 10
O=C(Nc1cccc(OCC(=O)N2CCOCC2)c1)c1cccc([N+](=O)[O-])c1 | -3 | 34* | -2 | -3 | 1 | -4
Cc1c(Cc2ccccc2)sc(/N=C/c2ccc3ccccc3c2)c1C(N)=O | 4 | . | -1 | . | . | .
CCCCCCCCN1C(=O)[C@@H](CC(=O)N2CCC(c3ccccc3)CC2)C[C@@]2(C(=O)OC)C1=C[C@H](C(C)C)O[C@@H]2C1CC1 | . | 0 | . | 0 | 0 | 18
CCc1ccc(NC(=O)C(C)OC(=O)c2cc(=O)[nH]c3ccc(S(=O)(=O)Nc4ccc(F)cc4)cc23)cc1 (stereo unspecified) | -15 | -2 | 1 | 2 | 2 | 9
CSC1=N/C(=C\c2ccccc2F)C(=O)S1 | -9 | 3 | 4 | 3 | 0 | 3
O=C1CCCN1CC1CCCN(Cc2nc(COc3ccccc3)no2)C1 (stereo unspecified) | -4 | 23* | -8 | 2 | 0 | -2
COc1cccc(C2/C(=C(/O)c3ccc(C)cc3)C(=O)C(=O)N2Cc2ccco2)c1 (stereo unspecified) | 0 | 29* | -6 | 2 | 2 | 4
CC(C)NC(=O)N(C)C[C@@H]1Oc2c(NS(=O)(=O)c3ccccc3)cccc2C(=O)N([C@@H](C)CO)C[C@@H]1C | -1 | 0 | 2 | 0 | -1 | -4
O=C(NCc1ccc(F)c(F)c1)C1C2C=CC3(CN(Cc4ccccc4)C(=O)C13)O2 (stereo unspecified) | . | -3 | . | 5 | -1 | 3
COC(=O)C1CN(Cc2ccc(C)cc2)CCS(=O)(=O)N1Cc1cn(Cc2ccc(OC)cc2)nn1 (stereo unspecified) | . | 11 | . | -4 | 3 | -1
CC(C)N(CC#CCC(O)(c1ccccc1)C1CCCC1)CCO (stereo unspecified) | 22 | 28* | 2 | 11 | 2 | -7
CC(C)CC(=O)Nc1cccc(C(C)O)c1 (stereo unspecified) | . | 21* | . | -2 | 4 | -1
CN1CCN(CC(=O)n2c3c(c4ccccc42)CCCC3)CC1 | -11 | 7 | 39* | 3 | -4 | -3
Oc1c(C=C2N=c3ccccc3=N2)sc(=S)n1-c1ccccc1 | -9 | 1 | -10 | -3 | -1 | 3
C=CCN1C(=O)C(CC(=O)Nc2ccc(C)cc2)SC1=Nc1c(C)n(C)n(-c2ccccc2)c1=O (stereo unspecified) | -16 | 0 | -5 | 2 | -3 | -4
COc1ccc(OC)c(COC(=O)c2cccc(S(=O)(=O)N3CCCCC3)c2)c1 | -34 | 21* | -3 | 6 | -6 | 4
SMILES | ATG4B inhibitor | UHRF1 MBD2 ctr | CSN inh | MBD2 DNA inh | LEDGF integ inh | rCAG RNA binder
COC(=O)CC1=NN(c2nc3ccccc3s2)C(=O)/C1=C/N(C)C | 1 | 79* | 3 | -2 | 5 | 13
COC(=O)[C@]12C[C@H](CC(=O)NCCCN3CCCC3=O)C(=O)N(CCC3=CCCCC3)C1=C[C@H](C(C)C)O[C@@H]2C1CC1 | . | -2 | . | -2 | 5 | -2
CCCCCCNC(=O)C(C#N)c1nc2ccccc2nc1N1CCCC1 (stereo unspecified) | -13 | 2 | 40* | -4 | 1 | 1
C#CCOCCOCCOCCNc1nc(N2CCN(C(=O)CCCCCCCCCCNC(=O)[C@H]([C@@H](C)CC)n3cc(CCCCCN)nn3)CC2)nc(N2CCN(C(=O)CCCCCCCCCCNC(=O)[C@H](CCCCN)n3cc(CCCC(=O)O)nn3)CC2)n1 | 3 | . | -4 | . | . | .
CN(C)/C=C/c1onc(-c2c(Cl)cccc2Cl)c1C#N | 2 | -1 | 9 | -5 | 0 | 11
CCC[C@H]1[C@@H](OC(=O)NCc2ccc(C)cc2)CC[C@@]23CCCN2C(=O)CCC[C@@H]13 | . | 0 | . | 3 | -2 | .
O=C(NC1CCCCN(Cc2ccc(Cl)cc2)C1=O)c1ccc(F)c(F)c1 (stereo unspecified) | . | 3 | . | 6 | -2 | 2
CCOC(=O)N1CCN(C(=O)C[C@H]2C[C@@]3(C(=O)OC)C(=C[C@H](C(C)C)O[C@@H]3C3CC3)N(CCC3=CCCCC3)C2=O)CC1 | . | 0 | . | 1 | 0 | 3
O=C(c1ccncc1)N1CC[C@H]2[C@H](CCCN2Cc2cc(F)cc(F)c2)C1 | . | -1 | . | 3 | -2 | 1
CCn1c(=O)n(CC)c2cc(N3CCCC3)c(NC(=O)c3ccccc3C)cc21 | -3 | 23* | 4 | 9 | -1 | -9
Cc1ccc(CN2CCCCC(NC(=O)c3ccc4ccccc4c3)C2=O)cc1 (stereo unspecified) | . | -2 | . | -3 | -4 | 4
COC(=O)c1ccc(Cn2ccc3ccc(-c4ccc5ccn(Cc6ccc(OC)cc6)c5c4)cc32)cc1 | . | -4 | . | -2 | 4 | 23
COc1cc2c(cc1NC(=O)Nc1ccccc1)oc1ccccc12 | 20 | 1 | 2 | -3 | -2 | 35*
CCOC(=O)c1c(-c2ccccc2)c2cc(OC)ccc2n1CCCN(C)C | -1 | 26* | 5 | -1 | -3 | -1
Fc1cc(Cl)cc2ccc(-c3ccccc3)nc12 | . | 1 | 103* | 0 | 2 | 3
O=C(CSc1nc2ccccc2s1)NC(=O)NCc1ccco1 | -4 | 4 | 5 | -1 | 2 | 12
Cc1cccc(-c2cccc3c4c([nH]c23)[C@@H]2C[C@H](N(C)C(=O)Nc3ccccc3C)[C@H]([C@H](C)O)C(=O)N2CC4)c1 | . | 2 | . | 0 | -2 | 15
CCCCN1CCN(C(=O)C2CCCN(C(=O)c3ccc4c(c3)NC(=O)CS4)C2)CC1 (stereo unspecified) | . | 1 | . | 2 | 4 | 1
CCN1C(=O)C(=CC=CN(C)c2ccccc2)SC1=S | . | -2 | 64* | 3 | -2 | -2

Screening results as filed in PubChem BioAssay.
